Data as given in ChEMBL document CHEMBL1122821, “Synthesis and some pharmacological properties of 18 potent O-alkyltyrosine-substituted antagonists of the vasopressor responses to arginine-vasopressin” (J Med Chem, 1985).

Key:
Rattus norvegicus [1] = species: Rattus norvegicus; assay: In vitro anti-oxytocic potency was evaluated in the absence of Mg2+; type: functional; details: read-out: pA2 (converted)
Method in brief: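 Isolated rat uterus in medium containing no Mg2+. USP posterior pituitary reference standard used as agonist. In vitro pA2 values were derived as in Bankowski et al.; means ± SE.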

Rattus norvegicus [2] = species: Rattus norvegicus; assay: In vitro anti-oxytocic potency was evaluated in the presence of 0.5 mM of Mg2+; type: functional; details: read-out: pA2 (converted)
Method in brief: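 Isolated rat uterus in medium containing 0.5 mM Mg2+. USP posterior pituitary reference standard used as agonist. In vitro pA2 values were derived as in Bankowski et al.; means ± SE.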

Rattus norvegicus [3] = assay: In vivo anti-vasopressor activity measured as the negative logarithm of the effective dose / the estimated volume of distribution (67 mL/kg); type: ADME, organism-based; details: read-out: pA2 (converted)
Method in brief: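 Rats treated with phenoxybenzamine under urethane anesthesia. Pressor responses to the USP posterior pituitary standard were given intravenously. Effective dose (nmol/kg) was interpolated on a log scale; means ± SE of at least four estimates. pA2 = −log(effective dose / 67 mL/kg).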

Rattus norvegicus [4] = assay: In vivo antidiuretic activity in rats under ethanol anesthesia.; type: functional, Urine
Method in brief: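 Rats under ethanol anesthesia, with the USP posterior pituitary reference standard as reference. Agonistic activity is expressed in units per milligram.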

SMILES	Kb (Rattus norvegicus [1])	Kb (Rattus norvegicus [2])	Kb (Rattus norvegicus [3])	Activity (Rattus norvegicus [4])
CCC1(CC)CC(=O)N[C@@H](Cc2ccc(OC)cc2)C(=O)N[C@@H](Cc2ccccc2)C(=O)N[C@@H](CCC(N)=O)C(=O)N[C@@H](CC(N)=O)C(=O)N[C@H](C(=O)N2CCC[C@H]2C(=O)N[C@@H](CCCN=C(N)N)C(=O)NCC(N)=O)CSS1 [listing 1 of 2 here]	11 nM	6.46 nM	2.95 nM	
COc1ccc(C[C@@H]2NC(=O)CC(C)(C)SSC[C@@H](C(=O)N3CCC[C@H]3C(=O)N[C@H](CCCN=C(N)N)C(=O)NCC(N)=O)NC(=O)[C@H](CC(N)=O)NC(=O)[C@H](CCC(N)=O)NC(=O)[C@H](Cc3ccccc3)NC2=O)cc1	24.5 nM	57.5 nM	11 nM	3.5 units/mg
CCOc1ccc(C[C@@H]2NC(=O)CC(C)(C)SSC[C@@H](C(=O)N3CCC[C@H]3C(=O)N[C@@H](CCCN=C(N)N)C(=O)NCC(N)=O)NC(=O)[C@H](CC(N)=O)NC(=O)[C@H](C(C)C)NC(=O)[C@H](Cc3ccccc3)NC2=O)cc1 [listing 1 of 2 here]	2.29 nM	21.9 nM	8.51 nM	
COc1ccc(C[C@@H]2NC(=O)CC3(CCCCC3)SSC[C@@H](C(=O)N3CCC[C@H]3C(=O)NC(CCCN=C(N)N)C(=O)NCC(N)=O)NC(=O)[C@H](CC(N)=O)NC(=O)[C@H](CCC(N)=O)NC(=O)[C@H](Cc3ccccc3)NC2=O)cc1 (stereo in doubt)	28.2 nM	15.5 nM	3.89 nM	0.23 units/mg
COc1ccc(C[C@@H]2NC(=O)CC3(CCCCC3)SSC[C@@H](C(=O)N3CCC[C@H]3C(=O)N[C@H](CCCN=C(N)N)C(=O)NCC(N)=O)NC(=O)[C@H](CC(N)=O)NC(=O)[C@H](CCC(N)=O)NC(=O)[C@H](Cc3ccccc3)NC2=O)cc1	7.41 nM	57.5 nM	2.4 nM	0.31 units/mg
CCOc1ccc(C[C@@H]2NC(=O)CC(C)(C)SSC[C@@H](C(=O)N3CCC[C@H]3C(=O)N[C@@H](CCCN=C(N)N)C(=O)NCC(N)=O)NC(=O)[C@H](CC(N)=O)NC(=O)[C@H](CCC(N)=O)NC(=O)[C@H](Cc3ccccc3)NC2=O)cc1 [listing 1 of 2 here]				0.59 units/mg
CCOc1ccc(C[C@@H]2NC(=O)CC(C)(C)SSC[C@@H](C(=O)N3CCC[C@H]3C(=O)NC(CCCN=C(N)N)C(=O)NCC(N)=O)NC(=O)[C@H](CC(N)=O)NC(=O)[C@H](CCC(N)=O)NC(=O)[C@H](Cc3ccccc3)NC2=O)cc1 (stereo in doubt) [listing 1 of 2 here]				0.23 units/mg
CCC1(CC)CC(=O)N[C@@H](Cc2ccc(OC)cc2)C(=O)N[C@@H](Cc2ccccc2)C(=O)N[C@@H](C(C)C)C(=O)N[C@@H](CC(N)=O)C(=O)N[C@H](C(=O)N2CCC[C@H]2C(=O)N[C@@H](CCCN=C(N)N)C(=O)NCC(N)=O)CSS1 [listing 1 of 2 here]				0.24 units/mg
CCOc1ccc(C[C@@H]2NC(=O)CC(CC)(CC)SSC[C@@H](C(=O)N3CCC[C@H]3C(=O)N[C@@H](CCCN=C(N)N)C(=O)NCC(N)=O)NC(=O)[C@H](CC(N)=O)NC(=O)[C@H](C(C)C)NC(=O)[C@H](Cc3ccccc3)NC2=O)cc1 [listing 1 of 2 here]				0.1 units/mg
COc1ccc(C[C@@H]2NC(=O)CC(C)(C)SSC[C@@H](C(=O)N3CCC[C@H]3C(=O)N[C@@H](CCCN=C(N)N)C(=O)NCC(N)=O)NC(=O)[C@H](CC(N)=O)NC(=O)[C@H](C(C)C)NC(=O)[C@H](Cc3ccccc3)NC2=O)cc1 [listing 1 of 2 here]				2.9 units/mg
CCC1(CC)CC(=O)N[C@@H](Cc2ccc(OC)cc2)C(=O)N[C@@H](Cc2ccccc2)C(=O)N[C@@H](C(C)C)C(=O)N[C@@H](CC(N)=O)C(=O)N[C@H](C(=O)N2CCC[C@H]2C(=O)N[C@H](CCCN=C(N)N)C(=O)NCC(N)=O)CSS1 [listing 1 of 2 here]	18.6 nM	11.7 nM	4.47 nM	
CCC1(CC)CC(=O)N[C@@H](Cc2ccc(OC)cc2)C(=O)N[C@@H](Cc2ccccc2)C(=O)N[C@@H](C(C)C)C(=O)N[C@@H](CC(N)=O)C(=O)N[C@H](C(=O)N2CCC[C@H]2C(=O)N[C@H](CCCN=C(N)N)C(=O)NCC(N)=O)CSS1 [listing 2 of 2 here]				0.11 units/mg
CCOc1ccc(C[C@@H]2NC(=O)CC(C)(C)SSC[C@@H](C(=O)N3CCC[C@H]3C(=O)N[C@H](CCCN=C(N)N)C(=O)NCC(N)=O)NC(=O)[C@H](CC(N)=O)NC(=O)[C@H](C(C)C)NC(=O)[C@H](Cc3ccccc3)NC2=O)cc1 [listing 1 of 2 here]	15.1 nM	26.9 nM	3.47 nM	
CCC1(CC)CC(=O)N[C@@H](Cc2ccc(OC)cc2)C(=O)N[C@@H](Cc2ccccc2)C(=O)N[C@@H](CCC(N)=O)C(=O)N[C@@H](CC(N)=O)C(=O)N[C@H](C(=O)N2CCC[C@H]2C(=O)NC(CCCN=C(N)N)C(=O)NCC(N)=O)CSS1 (stereo in doubt) [listing 1 of 2 here]				0.019 units/mg
COc1ccc(C[C@@H]2NC(=O)CC(C)(C)SSC[C@@H](C(=O)N3CCC[C@H]3C(=O)N[C@H](CCCN=C(N)N)C(=O)NCC(N)=O)NC(=O)[C@H](CC(N)=O)NC(=O)[C@H](C(C)C)NC(=O)[C@H](Cc3ccccc3)NC2=O)cc1 [listing 1 of 2 here]				3.2 units/mg
CCOc1ccc(C[C@@H]2NC(=O)CC(C)(C)SSC[C@@H](C(=O)N3CCC[C@H]3C(=O)N[C@@H](CCCN=C(N)N)C(=O)NCC(N)=O)NC(=O)[C@H](CC(N)=O)NC(=O)[C@H](C(C)C)NC(=O)[C@H](Cc3ccccc3)NC2=O)cc1 [listing 2 of 2 here]				0.62 units/mg

SMILES	Kb (Rattus norvegicus [1])	Kb (Rattus norvegicus [2])	Kb (Rattus norvegicus [3])	Activity (Rattus norvegicus [4])
CCOc1ccc(C[C@@H]2NC(=O)CC(CC)(CC)SSC[C@@H](C(=O)N3CCC[C@H]3C(=O)N[C@@H](CCCN=C(N)N)C(=O)NCC(N)=O)NC(=O)[C@H](CC(N)=O)NC(=O)[C@H](C(C)C)NC(=O)[C@H](Cc3ccccc3)NC2=O)cc1 [listing 2 of 2 here]	7.41 nM	37.2 nM	3.8 nM	
CCOc1ccc(C[C@@H]2NC(=O)CC(CC)(CC)SSC[C@@H](C(=O)N3CCC[C@H]3C(=O)N[C@@H](CCCN=C(N)N)C(=O)NCC(N)=O)NC(=O)[C@H](CC(N)=O)NC(=O)[C@H](CCC(N)=O)NC(=O)[C@H](Cc3ccccc3)NC2=O)cc1 [listing 1 of 2 here]	3.72 nM	10 nM	3.47 nM	
CCOc1ccc(C[C@@H]2NC(=O)CC(C)(C)SSC[C@@H](C(=O)N3CCC[C@H]3C(=O)N[C@H](CCCN=C(N)N)C(=O)NCC(N)=O)NC(=O)[C@H](CC(N)=O)NC(=O)[C@H](C(C)C)NC(=O)[C@H](Cc3ccccc3)NC2=O)cc1 [listing 2 of 2 here]				0.2 units/mg
CCOc1ccc(C[C@@H]2NC(=O)CC(CC)(CC)SSC[C@@H](C(=O)N3CCC[C@H]3C(=O)N[C@H](CCCN=C(N)N)C(=O)NCC(N)=O)NC(=O)[C@H](CC(N)=O)NC(=O)[C@H](CCC(N)=O)NC(=O)[C@H](Cc3ccccc3)NC2=O)cc1 [listing 1 of 2 here]	70.8 nM	28.8 nM	4.68 nM	
CCC1(CC)CC(=O)N[C@@H](Cc2ccc(OC)cc2)C(=O)N[C@@H](Cc2ccccc2)C(=O)N[C@@H](CCC(N)=O)C(=O)N[C@@H](CC(N)=O)C(=O)N[C@H](C(=O)N2CCC[C@H]2C(=O)N[C@@H](CCCN=C(N)N)C(=O)NCC(N)=O)CSS1 [listing 2 of 2 here]				0.066 units/mg
CCOc1ccc(C[C@@H]2NC(=O)CC(CC)(CC)SSC[C@@H](C(=O)N3CCC[C@H]3C(=O)N[C@H](CCCN=C(N)N)C(=O)NCC(N)=O)NC(=O)[C@H](CC(N)=O)NC(=O)[C@H](C(C)C)NC(=O)[C@H](Cc3ccccc3)NC2=O)cc1 [listing 1 of 2 here]	10.5 nM	12.9 nM	6.46 nM	
CCC1(CC)CC(=O)N[C@@H](Cc2ccc(OC)cc2)C(=O)N[C@@H](Cc2ccccc2)C(=O)N[C@@H](CCC(N)=O)C(=O)N[C@@H](CC(N)=O)C(=O)N[C@H](C(=O)N2CCC[C@H]2C(=O)NC(CCCN=C(N)N)C(=O)NCC(N)=O)CSS1 (stereo in doubt) [listing 2 of 2 here]	19.1 nM	7.94 nM	2.69 nM	
COc1ccc(C[C@@H]2NC(=O)CC(C)(C)SSC[C@@H](C(=O)N3CCC[C@H]3C(=O)N[C@@H](CCCN=C(N)N)C(=O)NCC(N)=O)NC(=O)[C@H](CC(N)=O)NC(=O)[C@H](C(C)C)NC(=O)[C@H](Cc3ccccc3)NC2=O)cc1 [listing 2 of 2 here]	3.72 nM	12.6 nM	4.37 nM	
CCOc1ccc(C[C@@H]2NC(=O)CC(CC)(CC)SSC[C@@H](C(=O)N3CCC[C@H]3C(=O)N[C@H](CCCN=C(N)N)C(=O)NCC(N)=O)NC(=O)[C@H](CC(N)=O)NC(=O)[C@H](C(C)C)NC(=O)[C@H](Cc3ccccc3)NC2=O)cc1 [listing 2 of 2 here]				0.07 units/mg
CCC1(CC)CC(=O)N[C@@H](Cc2ccc(OC)cc2)C(=O)N[C@@H](Cc2ccccc2)C(=O)N[C@@H](C(C)C)C(=O)N[C@@H](CC(N)=O)C(=O)N[C@H](C(=O)N2CCC[C@H]2C(=O)N[C@@H](CCCN=C(N)N)C(=O)NCC(N)=O)CSS1 [listing 2 of 2 here]	2.57 nM	11.7 nM	5.13 nM	
CCOc1ccc(C[C@@H]2NC(=O)CC(CC)(CC)SSC[C@@H](C(=O)N3CCC[C@H]3C(=O)N[C@@H](CCCN=C(N)N)C(=O)NCC(N)=O)NC(=O)[C@H](CC(N)=O)NC(=O)[C@H](CCC(N)=O)NC(=O)[C@H](Cc3ccccc3)NC2=O)cc1 [listing 2 of 2 here]				0.035 units/mg
COc1ccc(C[C@@H]2NC(=O)CC(C)(C)SSC[C@@H](C(=O)N3CCC[C@H]3C(=O)N[C@H](CCCN=C(N)N)C(=O)NCC(N)=O)NC(=O)[C@H](CC(N)=O)NC(=O)[C@H](C(C)C)NC(=O)[C@H](Cc3ccccc3)NC2=O)cc1 [listing 2 of 2 here]	31.6 nM	21.4 nM	14.5 nM	
CCOc1ccc(C[C@@H]2NC(=O)CC(C)(C)SSC[C@@H](C(=O)N3CCC[C@H]3C(=O)NC(CCCN=C(N)N)C(=O)NCC(N)=O)NC(=O)[C@H](CC(N)=O)NC(=O)[C@H](CCC(N)=O)NC(=O)[C@H](Cc3ccccc3)NC2=O)cc1 (stereo in doubt) [listing 2 of 2 here]	14.1 nM	38.9 nM	5.37 nM	
CCOc1ccc(C[C@@H]2NC(=O)CC(C)(C)SSC[C@@H](C(=O)N3CCC[C@H]3C(=O)N[C@@H](CCCN=C(N)N)C(=O)NCC(N)=O)NC(=O)[C@H](CC(N)=O)NC(=O)[C@H](CCC(N)=O)NC(=O)[C@H](Cc3ccccc3)NC2=O)cc1 [listing 2 of 2 here]	7.59 nM	44.7 nM	3.98 nM	
CCOc1ccc(C[C@@H]2NC(=O)CC(CC)(CC)SSC[C@@H](C(=O)N3CCC[C@H]3C(=O)N[C@H](CCCN=C(N)N)C(=O)NCC(N)=O)NC(=O)[C@H](CC(N)=O)NC(=O)[C@H](CCC(N)=O)NC(=O)[C@H](Cc3ccccc3)NC2=O)cc1 [listing 2 of 2 here]				0.0003 units/mg
